Results taken from ChEMBL document CHEMBL1123549, “Detection of N-acetyl-p-benzoquinone imine produced during the hydrolysis of the model phenacetin metabolite N-(pivaloyloxy)phenacetin” (J Med Chem, 1986).

What was measured:
Type in all cases: ADME
[1] = Pseudo-first-order rate constant for the decomposition of compound at 25 degree C in presence of HCl at pH 2.62; conditions: buffer
How it was run: (§1)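 Hydrolysis run in 5 vol % CH3CN-H2O, ionic strength 0.50 M (KCl), HCl solution, (25.0 ± 0.1) °C. pH meter readings corrected as pH = reading − 0.05, calibrated on standardized HCl. Progress followed by repetitive UV absorbance scans. Absorbance vs. time at 266.5 and 245 nm fit by least squares to the rate equation for two consecutive first-order processes, giving pseudo-first-order rate constants.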

[2] = Pseudo-first-order rate constant for the decomposition of compound at 25 degree C in presence of HCl at pH 1.30; conditions: buffer, pH 1.3; how it was run: as §1
[3] = (§2) Pseudo-first-order rate constant for the decomposition of compound at 25 degree C in presence of HCl at pH 2.00; conditions: buffer; how it was run: as §1
[4] = (§3) Pseudo-first-order rate constant for the decomposition of compound at 25 degree C in presence of HCl at pH 1.00; conditions: buffer; how it was run: as §1
[5] = Pseudo-first-order rate constant for the decomposition of compound at 25 degree C in presence of HCl at pH 2.31; conditions: buffer; how it was run: as §1
[6] = Pseudo-first-order rate constant for the decomposition of compound at 25 degree C in presence of HCl at pH 1.59; conditions: buffer; how it was run: as §1
[7] = as §3; conditions: buffer; remark: listed apart in the source
How it was run: (§4)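 Hydrolysis followed by UV absorbance (repetitive scans; traces at 266.5 and 245 nm) at 25.0 ± 0.1 °C in 5 vol % CH3CN-H2O, ionic strength 0.50 M (KCl). Media were HCl solutions, or acetate or phosphate buffers at 0.01 M total buffer. Meter pH was corrected by subtracting 0.05. Rate constants came from fitting absorbance vs. time to a first-order or two-consecutive-first-order equation.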

[8] = Pseudo-first-order rate constant for the decomposition of compound at 25 degree C in presence of K2HPO4/[…]/HCl at pH 7.55; conditions: buffer; how it was run: as §4
[9] = Pseudo-first-order rate constant for the decomposition of compound at 25 degree C in presence of HCl at pH 3.02; conditions: buffer; how it was run: as §4
[10] = Pseudo-first-order rate constant for the decomposition of compound at 25 degree C in presence of KOAc/HCl at pH 5.64; conditions: buffer; how it was run: as §4
[11] = Pseudo-first-order rate constant for the decomposition of compound at 25 degree C in presence of HCl at pH 2.00; Too fast to measure by conventional methods; conditions: buffer; how it was run: as §4
[12] = Pseudo-first-order rate constant for the decomposition of compound at 25 degree C in presence of KOAc/HCl at pH 4.60; conditions: buffer, pH 4.6; how it was run: as §4
[13] = Pseudo-first-order rate constant for the decomposition of compound at 25 degree C in presence of HCl at pH 1.00; Too fast to measure by conventional methods; conditions: buffer; how it was run: as §4
[14] = Pseudo-first-order rate constant for the decomposition of compound at 25 degree C in presence of K2HPO4/[…]/HCl at pH 5.75; conditions: buffer; how it was run: as §4
[15] = as §2; conditions: buffer; how it was run: as §4; remark: listed apart in the source
[16] = Pseudo-first-order rate constant for the decomposition of compound at 25 degree C in presence of K2HPO4/[…]/HCl at pH 6.77; conditions: buffer; how it was run: as §4
[17] = Pseudo-first-order rate constant for the decomposition of compound at 25 degree C in presence of KOAc/HCl at pH 3.71; conditions: buffer; how it was run: as §4

CC(=O)N=C1C=CC(=O)C=C1
k'' [1]: 0.000575 s⁻¹
k'' [2]: 0.0034 s⁻¹
k'' [3]: 0.000977 s⁻¹
k'' [4]: 0.00639 s⁻¹
k'' [5]: 0.000703 s⁻¹
k'' [6]: 0.0019 s⁻¹

CCOc1ccc(N(OC(=O)C(C)(C)C)C(C)=O)cc1
k0 [7]: 0.0271 s⁻¹
k0 [8]: 0.0214 s⁻¹
k' [8]: 0.0000288 s⁻¹
k0 [9]: 0.0205 s⁻¹
k' [9]: 0.155 s⁻¹
k'' [9]: 0.000476 s⁻¹
k'' [3]: 0.000996 s⁻¹
k0 [10]: 0.0224 s⁻¹
k' [10]: 0.000394 s⁻¹
k'' [10]: 0.00261 s⁻¹
k' [11]: Too fast to measure by conventional methods
k'' [4]: 0.00606 s⁻¹
k0 [12]: 0.0263 s⁻¹
k' [12]: 0.0037 s⁻¹
k'' [12]: 0.000642 s⁻¹
k' [13]: Too fast to measure by conventional methods
k0 [14]: 0.0226 s⁻¹
k' [14]: 0.000303 s⁻¹
k'' [14]: 0.00287 s⁻¹
k0 [15]: 0.0252 s⁻¹
k0 [16]: 0.0219 s⁻¹
k' [16]: 0.0000512 s⁻¹
k0 [17]: 0.0246 s⁻¹
k' [17]: 0.0246 s⁻¹
k'' [17]: 0.000471 s⁻¹
